ChEMBL document CHEMBL1641555, “Asymmetric synthesis of phenanthroindolizidine alkaloids with hydroxyl group at the C14 position and evaluation of their antitumor activities” (Bioorg Med Chem Lett, 2011)

Experiments:
[1] = system: KB; assay: Cytotoxicity against human KB cells after 96 hrs by WST-8 assay; type: functional, cell-based
Method in brief: (§1)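 KB, A549 and HT-29 cells in exponential growth were seeded at 10³ cells/well. Serially diluted compounds were added the following day and incubated for 96 h. WST-8 reagent was then added for 1 h at 37 °C, and viability was read as absorbance at 450 nm.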

[2] = system: A549; assay: Cytotoxicity against human A549 cells after 96 hrs by WST-8 assay; type: functional, cell-based; details: A549, 96 h; method in brief: as §1
[3] = system: HT-29; assay: Cytotoxicity against human HT-29 cells after 96 hrs by WST-8 assay; type: functional, cell-based; details: HT-29, 96 h; method in brief: as §1
[4] = Antitumor activity against mouse Meth-A cells xenografted in BALB/c mouse assessed as tumor growth inhibition at 25 mg/kg, iv administered on day 1, 5, and 9 measured after 21 days relative to control; type: functional
Method in brief: (§2)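 Meth A sarcoma cells, 2.5 × 10⁵ per mouse, implanted sc in 7-wk-old male BALB/c mice, 5 per group. Compound given iv on days 1, 5 and 9. Tumors excised and weighed on day 21 after inoculation. Inhibition rate (%) = [1 − (mean tumor weight treated)/(mean tumor weight control)] × 100.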

[5] = system: Mus musculus; assay: Toxicity in mouse Meth-A cells xenografted BALB/c mouse assessed as mortality at 25 mg/kg, iv; type: organism-based; set-up: dose 25 mg/kg, route intravenous; details: in vivo
Method in brief: (§3)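 Meth A sarcoma cells, 2.5 × 10⁵ per mouse, inoculated sc into 7-week-old male BALB/c mice, 5 per group. Samples given iv on days 1, 5 and 9. Animals followed to day 21 after tumor inoculation, when tumors were weighed.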

[6] = system: Mus musculus; assay: Toxicity in mouse Meth-A cells xenografted BALB/c mouse assessed as mortality at 50 mg/kg, iv; type: organism-based; set-up: dose 50 mg/kg, route intravenous; details: in vivo; method in brief: as §3
[7] = Antitumor activity against mouse Meth-A cells xenografted in BALB/c mouse assessed as tumor growth inhibition at 50 mg/kg, iv administered on day 1, 5, and 9 measured after 21 days relative to control; type: functional; method in brief: as §2
[8] = system: Mus musculus; assay: Toxicity in mouse Meth-A cells xenografted BALB/c mouse assessed as mortality at 100 mg/kg, iv; type: organism-based; set-up: dose 100 mg/kg, route intravenous; details: in vivo; method in brief: as §3

Row | Compound | IC50 [1] | IC50 [2] | IC50 [3] | inhibition in vivo at 25 mg/kg [4] | Activity [5] | Activity [6] | inhibition in vivo at 50 mg/kg [7] | Activity [8]
1 | COc1cc2c3c(c4cc(O)ccc4c2cc1OC)[C@H](O)[C@@H]1CCCN1C3 | 43.8 nM | 4.7 nM | 6.8 nM |  |  |  |  | 
2 | COc1cc2c3c(c4cccc(O)c4c2cc1OC)[C@H](O)[C@@H]1CCCN1C3 | 1.4 nM | 3.3 nM | 82.1 nM |  |  |  |  | 
3 | COc1cc2c3c(c4ccc(O)cc4c2cc1OC)[C@@H](O)[C@H]1CCCN1C3 | 3 nM | 10.9 nM | 12.5 nM | 7.2% | Non-toxic | Non-toxic | 12.5% | 
4 | COc1ccc2c3c(c4cc(OC)c(OC)cc4c2c1)CN1CCC[C@H]1[C@H]3O | 4.2 nM | 0.3 nM | 2.1 nM | 4.3% |  | Non-toxic |  | 
5 | COc1ccc2c3c(c4cc(OC)c(OC)cc4c2c1)CN1CCC[C@@H]1[C@@H]3O | 47.4 nM | 15.5 nM | 20.8 nM |  |  |  |  | 
6 | COc1cc2c3c(c4ccccc4c2cc1OC)[C@H](O)[C@@H]1CCCN1C3 | 17.5 nM | 7.4 nM | 10.6 nM |  |  |  |  | 
7 | COc1cc2c3c(c4ccccc4c2cc1OC)[C@@H](O)[C@H]1CCCN1C3 | 2030 nM | 604 nM | 584 nM |  |  |  |  | 
8 | CCc1ccc2c3c(c4cc(OC)c(OC)cc4c2c1)CN1CCC[C@H]1[C@H]3O | 180 nM | 559 nM | 135 nM |  |  |  |  | 
9 | CCc1ccc2c3c(c4cc(OC)c(OC)cc4c2c1)CN1CCC[C@@H]1[C@@H]3O | 1590 nM | 268 nM | 320 nM |  |  |  |  | 
10 | COc1cc2c3c(c4ccc(F)cc4c2cc1OC)[C@H](O)[C@@H]1CCCN1C3 | 49 nM | 11.2 nM | 19.6 nM |  |  |  |  | 
11 | COc1cc2c3c(c4ccc(F)cc4c2cc1OC)[C@@H](O)[C@H]1CCCN1C3 | 653 nM | 92.8 nM | 106 nM |  |  |  |  | 
12 | COc1cc2c3c(c4ccc(OC(C)=O)cc4c2cc1OC)[C@H](O)[C@@H]1CCCN1C3 | 1.7 nM | 1.5 nM | 0.2 nM | 54.9% | Non-toxic |  | 39.3% | 
13 | Oc1ccc2c3c(c4ccccc4c2c1)CN1CCC[C@H]1[C@H]3O | 1960 nM | 354 nM | 458 nM |  |  |  |  | 
14 | Oc1ccc2c3c(c4cc5c(cc4c2c1)OCO5)CN1CCC[C@H]1[C@H]3O | 25.5 nM | 54.4 nM | 134 nM |  |  |  |  | 
15 | CC1(C)Oc2cc3c4c(c5ccc(O)cc5c3cc2O1)[C@H](O)[C@@H]1CCCN1C4 | 742 nM | 928 nM | 488 nM |  |  |  |  | 
16 | CCOc1cc2c3c(c4ccc(O)cc4c2cc1OCC)[C@H](O)[C@@H]1CCCN1C3 | 10.9 nM | 0.7 nM | 1.2 nM | -3.1% | Non-toxic | Non-toxic | -10.6% | 
17 | COc1cc2c(CBr)cc3ccc(OCc4ccccc4)cc3c2cc1OC |  |  |  |  |  | Non-toxic |  | Non-toxic
18 | COc1cc2c3c(c4ccc(O)cc4c2cc1OC)[C@H](O)[C@@H]1CCCN1C3 [TYLOPHORIDICINE E] | 5.2 nM | 0.5 nM | 1.6 nM | 30.6% | Non-toxic | Toxic |  | 
